Experimental data reported in ChEMBL document CHEMBL3228024, “Prodrug analogues of the antitumor alkaloid camptothecin” (1979).
Active and inactive are the calls of the source. No cut-off for these calls is given here.

Columns and labels:
P388 [1] = assay: Antitumor activity against mouse P388 cells allografted in mouse assessed as increase in mouse survival time at 0.4 mg/kg, iv for 4 to 9 days relative to control; type: functional
Procedure, shortened: (§1)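 Run under NCI protocols 3LE21 (L1210) and 3PS31 (P388) in mice, six mice per test group. Drug was injected daily for 9 days, with 20–30 uninjected control animals. Mean or median survival time of the treated group was divided by that of controls and multiplied by 100, then reported as percentage increase in life span.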

L1210 [2] = assay: Antitumor activity against mouse L1210 cells allografted in mouse assessed as increase in mouse survival time at 0.4 mg/kg, iv for 4 to 9 days relative to control; type: functional; procedure, shortened: as §1
P388 [3] = assay: Antitumor activity against mouse P388 cells allografted in mouse assessed as increase in mouse survival time at 11.1 mg/kg, iv for 4 to 9 days relative to control; type: functional; procedure, shortened: as §1
P388 [4] = assay: Antitumor activity against mouse P388 cells allografted in mouse assessed as increase in mouse survival time at 3.7 mg/kg, iv for 4 to 9 days relative to control; type: functional; procedure, shortened: as §1
P388 [5] = assay: Antitumor activity against mouse P388 cells allografted in mouse assessed as increase in mouse survival time at 1.2 mg/kg, iv for 4 to 9 days relative to control; type: functional; procedure, shortened: as §1
L1210 [6] = assay: Antitumor activity against mouse L1210 cells allografted in mouse assessed as increase in mouse survival time at 11.1 mg/kg, iv for 4 to 9 days relative to control; type: functional; procedure, shortened: as §1
L1210 [7] = assay: Antitumor activity against mouse L1210 cells allografted in mouse assessed as increase in mouse survival time at 3.7 mg/kg, iv for 4 to 9 days relative to control; type: functional; procedure, shortened: as §1
L1210 [8] = assay: Antitumor activity against mouse L1210 cells allografted in mouse assessed as increase in mouse survival time at 1.2 mg/kg, iv for 4 to 9 days relative to control; type: functional; procedure, shortened: as §1
HeLa = assay: Antitumor activity against human HeLa cells assessed as inhibition of radioactive thymidine incorporation into acid-insoluble material by DNA sedimentation assay; type: functional, cell-based
[9] = Cytotoxicity against human 9KB cells; type: functional
P388 [10] = assay: Cytotoxicity against mouse P388 cells; type: functional; conditions: Mus musculus, P388; read-out: ED50 (the source's name)
L1210 [11] = assay: Cytotoxicity against mouse L1210 cells; type: functional
[12] = Cytotoxicity against human 9KB cells relative to camptothecin; type: functional
P388 [13] = assay: Cytotoxicity against mouse P388 cells relative to camptothecin; type: functional
L1210 [14] = assay: Cytotoxicity against mouse L1210 cells relative to camptothecin; type: functional
P388 [15] = assay: Antitumor activity against mouse P388 cells allografted in mouse assessed as increase in mouse survival time at 0.5 mg/kg, iv for 4 to 9 days relative to control; type: functional; procedure, shortened: as §1
L1210 [16] = assay: Antitumor activity against mouse L1210 cells allografted in mouse assessed as increase in mouse survival time at 0.5 mg/kg, iv for 4 to 9 days relative to control; type: functional; procedure, shortened: as §1
[17] = system: Lewis lung carcinoma cell line; assay: Antitumor activity against mouse LLC cells allografted in mouse assessed as increase in mouse survival time at 4 mg/kg, iv for 4 to 9 days relative to control; type: functional
Procedure, shortened: (§2)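 Run under NCI protocols 3B131 (B-16 melanocytic melanoma) and 3LL32 (Lewis lung carcinoma) in mice, ten mice per test group. Drug was injected every 4 days, with 20–30 uninjected control animals. Mean or median survival of treated mice over that of controls ×100 was reported as percentage increase in life span.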

P388 [18] = assay: Antitumor activity against mouse P388 cells allografted in mouse assessed as increase in mouse survival time at 14.3 mg/kg, iv for 4 to 9 days relative to control; type: functional; procedure, shortened: as §1
P388 [19] = assay: Antitumor activity against mouse P388 cells allografted in mouse assessed as increase in mouse survival time at 4.8 mg/kg, iv for 4 to 9 days relative to control; type: functional; procedure, shortened: as §1
P388 [20] = assay: Antitumor activity against mouse P388 cells allografted in mouse assessed as increase in mouse survival time at 1.6 mg/kg, iv for 4 to 9 days relative to control; type: functional; procedure, shortened: as §1
L1210 [21] = assay: Antitumor activity against mouse L1210 cells allografted in mouse assessed as increase in mouse survival time at 14.3 mg/kg, iv for 4 to 9 days relative to control; type: functional; procedure, shortened: as §1
L1210 [22] = assay: Antitumor activity against mouse L1210 cells allografted in mouse assessed as increase in mouse survival time at 4.8 mg/kg, iv for 4 to 9 days relative to control; type: functional; procedure, shortened: as §1
L1210 [23] = assay: Antitumor activity against mouse L1210 cells allografted in mouse assessed as increase in mouse survival time at 1.6 mg/kg, iv for 4 to 9 days relative to control; type: functional; procedure, shortened: as §1
B16 [24] = assay: Antitumor activity against mouse B16 cells allografted in mouse assessed as increase in mouse survival time at 46 mg/kg, iv for 4 to 9 days relative to control; type: functional; procedure, shortened: as §2
B16 [25] = assay: Antitumor activity against mouse B16 cells allografted in mouse assessed as increase in mouse survival time at 14.6 mg/kg, iv for 4 to 9 days relative to control; type: functional; procedure, shortened: as §2
B16 [26] = assay: Antitumor activity against mouse B16 cells allografted in mouse assessed as increase in mouse survival time at 4 mg/kg, iv for 4 to 9 days relative to control; type: functional; procedure, shortened: as §2
[27] = system: Lewis lung carcinoma cell line; assay: Antitumor activity against mouse LLC cells allografted in mouse assessed as increase in mouse survival time at 44.4 mg/kg, iv for 4 to 9 days relative to control; type: functional; procedure, shortened: as §2
[28] = system: Lewis lung carcinoma cell line; assay: Antitumor activity against mouse LLC cells allografted in mouse assessed as increase in mouse survival time at 14.6 mg/kg, iv for 4 to 9 days relative to control; type: functional; procedure, shortened: as §2
P388 [29] = assay: Antitumor activity against mouse P388 cells allografted in mouse assessed as increase in mouse survival time at 45 mg/kg, iv for 4 to 9 days relative to control; type: functional; procedure, shortened: as §1
P388 [30] = assay: Antitumor activity against mouse P388 cells allografted in mouse assessed as increase in mouse survival time at 23 mg/kg, iv for 4 to 9 days relative to control; type: functional; procedure, shortened: as §1
P388 [31] = assay: Antitumor activity against mouse P388 cells allografted in mouse assessed as increase in mouse survival time at 6.4 mg/kg, iv for 4 to 9 days relative to control; type: functional; procedure, shortened: as §1
P388 [32] = assay: Antitumor activity against mouse P388 cells allografted in mouse assessed as increase in mouse survival time at 12.8 mg/kg, iv for 4 to 9 days relative to control; type: functional; procedure, shortened: as §1
P388 [33] = assay: Antitumor activity against mouse P388 cells allografted in mouse assessed as increase in mouse survival time at 4.3 mg/kg, iv for 4 to 9 days relative to control; type: functional; procedure, shortened: as §1
P388 [34] = assay: Antitumor activity against mouse P388 cells allografted in mouse assessed as increase in mouse survival time at 1.4 mg/kg, iv for 4 to 9 days relative to control; type: functional; procedure, shortened: as §1
L1210 [35] = assay: Antitumor activity against mouse L1210 cells allografted in mouse assessed as increase in mouse survival time at 12.8 mg/kg, iv for 4 to 9 days relative to control; type: functional; procedure, shortened: as §1
L1210 [36] = assay: Antitumor activity against mouse L1210 cells allografted in mouse assessed as increase in mouse survival time at 4.3 mg/kg, iv for 4 to 9 days relative to control; type: functional; procedure, shortened: as §1
L1210 [37] = assay: Antitumor activity against mouse L1210 cells allografted in mouse assessed as increase in mouse survival time at 1.4 mg/kg, iv for 4 to 9 days relative to control; type: functional; procedure, shortened: as §1
B16 [38] = assay: Antitumor activity against mouse B16 cells allografted in mouse assessed as increase in mouse survival time at 43.5 mg/kg, iv for 4 to 9 days relative to control; type: functional; procedure, shortened: as §2
B16 [39] = assay: Antitumor activity against mouse B16 cells allografted in mouse assessed as increase in mouse survival time at 14.8 mg/kg, iv for 4 to 9 days relative to control; type: functional; procedure, shortened: as §2
B16 [40] = assay: Antitumor activity against mouse B16 cells allografted in mouse assessed as increase in mouse survival time at 4.9 mg/kg, iv for 4 to 9 days relative to control; type: functional; procedure, shortened: as §2
[41] = system: Lewis lung carcinoma cell line; assay: Antitumor activity against mouse LLC cells allografted in mouse assessed as increase in mouse survival time at 48 mg/kg, iv for 4 to 9 days relative to control; type: functional; procedure, shortened: as §2
[42] = system: Lewis lung carcinoma cell line; assay: Antitumor activity against mouse LLC cells allografted in mouse assessed as increase in mouse survival time at 15.7 mg/kg, iv for 4 to 9 days relative to control; type: functional; procedure, shortened: as §2

## CC[C@@](O)(C(=O)[O-])c1cc2n(c(=O)c1CO)Cc1cc3ccccc3nc1-2.[Na+]
P388 [1]
  T/C: 139%
L1210 [2]
  T/C: 116%
P388 [3]
  T/C: 67%
P388 [4]
  T/C: 85%
P388 [5]
  T/C: 168%
L1210 [6]
  T/C: 74%
L1210 [7]
  T/C: 114%
L1210 [8]
  T/C: 147%
HeLa
  inhibition: Active

## CCCCCC(=O)OCc1c([C@@](O)(CC)C(=O)NC(C)C)cc2n(c1=O)Cc1cc3ccccc3nc1-2
[9]
  ED50: 8.1 ×10⁻⁵ umol/ml
P388 [10]
  EC50: 1.2 µM
L1210 [11]
  ED50: 5.5 ×10⁻⁴ umol/ml
[12]
  Activity: 29%
P388 [13]
  Activity: 0.01%
L1210 [14]
  Activity: 2%
P388 [15]
  T/C: 107%
L1210 [16]
  T/C: 105%
[17]
  T/C: 163%
P388 [18]
  T/C: 155%
P388 [19]
  T/C: 139%
P388 [20]
  T/C: 107%
L1210 [21]
  T/C: 133%
L1210 [22]
  T/C: 116%
L1210 [23]
  T/C: 105%
B16 [24]
  T/C: 109%
B16 [25]
  T/C: 109%
B16 [26]
  T/C: 110%
[27]
  T/C: 134%
[28]
  T/C: 147%
HeLa
  inhibition: Active

## CC[C@@](O)(C(=O)NC(C)C)c1cc2n(c(=O)c1Cn1ccnc1)Cc1cc3ccccc3nc1-2
P388 [29]
  T/C: 92%
P388 [30]
  T/C: 89%
P388 [31]
  T/C: 105%

## CC[C@@](O)(C(=O)NC(C)C)c1cc2n(c(=O)c1COC(C)=O)Cc1cc3ccccc3nc1-2
[9]
  ED50: 7.8 ×10⁻⁴ umol/ml
P388 [10]
  EC50: 7.4 µM
[12]
  Activity: 2.8%
P388 [13]
  Activity: 0.08%
P388 [32]
  T/C: 97%
P388 [33]
  T/C: 173%
P388 [34]
  T/C: 126%
P388 [15]
  T/C: 126%
L1210 [35]
  T/C: 105%
L1210 [36]
  T/C: 147%
L1210 [37]
  T/C: 116%
L1210 [16]
  T/C: 110%
B16 [38]
  T/C: 114%
B16 [39]
  T/C: 105%
B16 [40]
  T/C: 100%
[41]
  T/C: 156%
[42]
  T/C: 166%
[17]
  T/C: 147%
